{"source": "ChEMBL document CHEMBL4382192", "about": "“Discovery of a potent dual ALK and EGFR T790M inhibitor” (Eur J Med Chem, 2017)", "key": {"[1]": {"biological_target": "Dual specificity tyrosine-phosphorylation-regulated kinase 2 (Homo sapiens) (UniProt Q92630)", "assay": "Binding affinity to wild-type human full length DYRK2 (M1 to S528 residues) expressed in mammalian expression system assessed as residual binding level at 1 uM by Kinomescan method relative to control"}, "[2]": {"biological_target": "Tyrosine-protein kinase Fyn (Homo sapiens) (UniProt P06241)", "sequence (P06241 2-537 limits assumed)": "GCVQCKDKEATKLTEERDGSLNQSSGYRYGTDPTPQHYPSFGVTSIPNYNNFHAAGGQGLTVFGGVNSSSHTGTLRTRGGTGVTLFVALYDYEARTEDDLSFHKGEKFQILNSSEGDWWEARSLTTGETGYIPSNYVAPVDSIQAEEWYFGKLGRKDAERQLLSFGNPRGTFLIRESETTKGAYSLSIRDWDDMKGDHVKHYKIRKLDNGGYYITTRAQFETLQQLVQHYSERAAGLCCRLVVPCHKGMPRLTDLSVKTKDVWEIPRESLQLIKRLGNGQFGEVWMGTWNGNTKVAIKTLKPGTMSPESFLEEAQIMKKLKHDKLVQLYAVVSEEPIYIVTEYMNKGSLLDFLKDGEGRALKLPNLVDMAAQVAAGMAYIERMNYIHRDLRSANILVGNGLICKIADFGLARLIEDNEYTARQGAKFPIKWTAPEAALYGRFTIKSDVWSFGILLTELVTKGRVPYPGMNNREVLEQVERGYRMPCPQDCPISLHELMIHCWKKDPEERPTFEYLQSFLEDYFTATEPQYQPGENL", "assay": "Binding affinity to wild-type human partial length FYN (T243 to L534 residues) expressed in bacterial expression system assessed as residual binding level at 1 uM by Kinomescan method relative to control"}, "[3]": {"test_system": "Mast/stem cell growth factor receptor Kit (Homo sapiens), P10721 [V559D]", "sequence (P10721 whole entry V559D, the tested form may be a part)": "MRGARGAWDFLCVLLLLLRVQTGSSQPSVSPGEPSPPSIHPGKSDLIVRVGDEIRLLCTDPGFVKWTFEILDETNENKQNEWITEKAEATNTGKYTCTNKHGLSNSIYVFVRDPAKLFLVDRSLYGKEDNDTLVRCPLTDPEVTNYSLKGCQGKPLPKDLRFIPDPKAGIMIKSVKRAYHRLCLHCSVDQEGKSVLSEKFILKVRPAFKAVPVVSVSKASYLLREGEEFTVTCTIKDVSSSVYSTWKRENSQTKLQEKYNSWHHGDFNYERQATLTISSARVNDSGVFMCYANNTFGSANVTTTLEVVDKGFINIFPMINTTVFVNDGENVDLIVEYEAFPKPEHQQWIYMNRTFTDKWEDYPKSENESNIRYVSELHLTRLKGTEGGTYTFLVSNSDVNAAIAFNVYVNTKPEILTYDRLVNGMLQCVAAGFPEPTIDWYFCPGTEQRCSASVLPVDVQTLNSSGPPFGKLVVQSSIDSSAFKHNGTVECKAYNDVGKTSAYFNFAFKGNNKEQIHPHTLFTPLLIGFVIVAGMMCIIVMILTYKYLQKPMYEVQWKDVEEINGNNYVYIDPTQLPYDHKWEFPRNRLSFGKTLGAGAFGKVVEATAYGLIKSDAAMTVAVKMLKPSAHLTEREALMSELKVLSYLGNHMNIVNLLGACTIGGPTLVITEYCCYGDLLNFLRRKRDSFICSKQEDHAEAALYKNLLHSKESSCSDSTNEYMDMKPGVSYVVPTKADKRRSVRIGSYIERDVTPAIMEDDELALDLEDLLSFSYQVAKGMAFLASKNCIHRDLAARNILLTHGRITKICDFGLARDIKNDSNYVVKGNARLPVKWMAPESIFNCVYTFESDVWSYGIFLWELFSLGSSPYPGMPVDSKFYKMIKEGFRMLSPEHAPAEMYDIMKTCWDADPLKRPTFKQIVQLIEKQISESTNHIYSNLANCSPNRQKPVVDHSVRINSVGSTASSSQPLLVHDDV", "assay": "Binding affinity to human partial length KIT V559D mutant (Y545 to D952 residues) expressed in bacterial expression system assessed as residual binding level at 1 uM by Kinomescan method relative to control", "summary_of_the_method": "(§1)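 Kinome-wide selectivity panel run by the KINOMEscan method, with the test compound at a single concentration of 1 μM. Wild-type and mutant kinases were profiled in the same screen.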"}, "[4]": {"biological_target": "Serine/threonine-protein kinase 3 (Homo sapiens) (UniProt Q13188)", "sequence (Q13188 whole entry, the tested form may be a part)": "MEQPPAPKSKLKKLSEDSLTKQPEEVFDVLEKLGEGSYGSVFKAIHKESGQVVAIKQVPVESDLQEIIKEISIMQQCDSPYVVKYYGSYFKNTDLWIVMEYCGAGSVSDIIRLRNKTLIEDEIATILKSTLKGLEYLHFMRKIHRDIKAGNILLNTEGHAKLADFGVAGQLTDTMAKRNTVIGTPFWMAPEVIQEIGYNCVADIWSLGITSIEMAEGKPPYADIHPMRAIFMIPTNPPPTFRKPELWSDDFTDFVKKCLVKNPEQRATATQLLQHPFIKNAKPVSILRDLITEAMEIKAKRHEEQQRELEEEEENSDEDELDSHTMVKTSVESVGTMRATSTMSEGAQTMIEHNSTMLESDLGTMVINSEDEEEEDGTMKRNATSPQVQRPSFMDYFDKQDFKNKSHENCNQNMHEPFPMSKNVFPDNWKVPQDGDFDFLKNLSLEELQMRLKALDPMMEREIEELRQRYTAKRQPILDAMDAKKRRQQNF", "assay": "Binding affinity to wild-type human partial length MST2 (D17 to E318 residues) expressed in bacterial expression system assessed as residual binding level at 1 uM by Kinomescan method relative to control"}, "[5]": {"biological_target": "cAMP-dependent protein kinase catalytic subunit PRKX (Homo sapiens) (UniProt P51817)", "assay": "Binding affinity to wild-type human partial length PRKX (M1 to F358 residues) expressed in bacterial expression system assessed as residual binding level at 1 uM by Kinomescan method relative to control"}, "[6]": {"biological_target": "Myosin-IIIa (Homo sapiens) (UniProt Q8NEV4)", "sequence (Q8NEV4 whole entry, the tested form may be a part)": "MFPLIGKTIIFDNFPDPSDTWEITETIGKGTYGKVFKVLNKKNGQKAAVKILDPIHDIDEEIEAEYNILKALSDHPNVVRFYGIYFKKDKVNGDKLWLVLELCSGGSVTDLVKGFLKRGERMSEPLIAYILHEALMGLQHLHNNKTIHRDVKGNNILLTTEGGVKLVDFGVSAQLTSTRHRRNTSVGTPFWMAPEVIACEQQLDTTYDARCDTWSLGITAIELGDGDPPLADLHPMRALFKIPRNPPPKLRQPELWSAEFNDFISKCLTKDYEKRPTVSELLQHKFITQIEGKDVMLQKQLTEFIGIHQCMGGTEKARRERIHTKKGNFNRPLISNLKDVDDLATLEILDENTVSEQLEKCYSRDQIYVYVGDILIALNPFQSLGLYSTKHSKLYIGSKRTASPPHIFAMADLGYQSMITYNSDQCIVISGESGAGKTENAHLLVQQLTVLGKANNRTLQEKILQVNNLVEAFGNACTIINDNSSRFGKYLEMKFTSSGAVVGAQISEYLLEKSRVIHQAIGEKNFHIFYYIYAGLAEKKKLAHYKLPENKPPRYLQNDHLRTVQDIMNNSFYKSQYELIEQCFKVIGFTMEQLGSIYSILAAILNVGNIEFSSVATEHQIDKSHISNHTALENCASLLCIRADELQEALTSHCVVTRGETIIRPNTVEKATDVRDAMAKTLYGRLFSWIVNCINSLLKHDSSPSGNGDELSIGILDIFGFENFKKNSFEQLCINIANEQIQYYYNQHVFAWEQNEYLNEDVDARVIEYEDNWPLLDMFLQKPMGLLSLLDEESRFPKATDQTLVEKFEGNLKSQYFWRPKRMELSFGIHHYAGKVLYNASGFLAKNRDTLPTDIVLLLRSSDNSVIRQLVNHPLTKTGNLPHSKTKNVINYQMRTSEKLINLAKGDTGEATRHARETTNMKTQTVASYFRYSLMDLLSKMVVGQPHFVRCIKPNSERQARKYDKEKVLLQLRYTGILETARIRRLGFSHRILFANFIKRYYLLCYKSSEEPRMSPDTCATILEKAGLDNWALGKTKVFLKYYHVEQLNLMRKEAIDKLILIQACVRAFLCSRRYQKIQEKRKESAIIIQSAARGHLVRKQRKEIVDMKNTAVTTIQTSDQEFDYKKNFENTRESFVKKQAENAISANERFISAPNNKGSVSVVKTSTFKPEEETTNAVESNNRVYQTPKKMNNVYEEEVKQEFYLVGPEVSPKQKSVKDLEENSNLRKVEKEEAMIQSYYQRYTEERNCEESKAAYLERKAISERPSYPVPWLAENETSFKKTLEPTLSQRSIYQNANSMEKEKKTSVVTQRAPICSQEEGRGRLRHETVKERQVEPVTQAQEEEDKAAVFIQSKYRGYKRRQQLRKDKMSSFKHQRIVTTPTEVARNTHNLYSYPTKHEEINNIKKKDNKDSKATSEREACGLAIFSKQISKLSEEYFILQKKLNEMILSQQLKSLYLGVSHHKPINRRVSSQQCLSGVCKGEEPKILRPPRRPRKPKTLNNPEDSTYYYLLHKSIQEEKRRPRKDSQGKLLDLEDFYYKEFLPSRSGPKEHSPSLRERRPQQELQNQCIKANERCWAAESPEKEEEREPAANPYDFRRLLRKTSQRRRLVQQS", "assay": "Binding affinity to wild-type human partial length MYO3A (M1 to K338 residues) expressed in bacterial expression system assessed as residual binding level at 1 uM by Kinomescan method relative to control"}, "[7]": {"biological_target": "Mitogen-activated protein kinase kinase kinase kinase 5 (Homo sapiens) (UniProt Q9Y4K4)", "assay": "Binding affinity to wild-type human partial length MAP4K5 (M1 to P297 residues) expressed in bacterial expression system assessed as residual binding level at 1 uM by Kinomescan method relative to control"}, "[8]": {"biological_target": "RAC-gamma serine/threonine-protein kinase (Homo sapiens) (UniProt Q9Y243)", "sequence (Q9Y243 whole entry)": "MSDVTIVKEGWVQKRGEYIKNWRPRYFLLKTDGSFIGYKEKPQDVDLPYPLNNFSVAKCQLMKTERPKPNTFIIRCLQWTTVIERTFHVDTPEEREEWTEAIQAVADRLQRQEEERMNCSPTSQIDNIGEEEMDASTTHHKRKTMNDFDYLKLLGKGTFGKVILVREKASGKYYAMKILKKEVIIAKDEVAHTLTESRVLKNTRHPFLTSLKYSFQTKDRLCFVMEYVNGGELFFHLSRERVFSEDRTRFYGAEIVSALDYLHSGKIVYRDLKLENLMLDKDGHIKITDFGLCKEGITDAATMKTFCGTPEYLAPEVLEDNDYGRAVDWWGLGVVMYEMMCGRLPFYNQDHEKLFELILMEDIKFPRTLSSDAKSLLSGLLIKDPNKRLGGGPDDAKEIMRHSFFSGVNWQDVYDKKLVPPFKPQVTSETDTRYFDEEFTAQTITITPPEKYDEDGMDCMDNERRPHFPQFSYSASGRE", "assay": "Binding affinity to wild-type human partial length AKT3 expressed in bacterial expression system assessed as residual binding level at 1 uM by Kinomescan method relative to control"}, "[9]": {"assay": "Inhibition of EGFR/ALK L1152R mutant in human DFCI076 cells assessed as reduction in cell viability after 72 hrs by MTS assay", "format": "cell-based"}, "[10]": {"biological_target": "Serine/threonine-protein kinase STK11 (Homo sapiens) (UniProt Q15831)", "assay": "Binding affinity to wild-type human full length LKB1 (M1 to Q433 residues) expressed in bacterial expression system assessed as residual binding level at 1 uM by Kinomescan method relative to control", "summary_of_the_method": "(§2)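 Single-point kinome-wide KINOMEscan binding panel, test compound at 1 μM, run by the provider's standard protocol.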"}, "[11]": {"test_system": "Tyrosine-protein kinase ABL1 (Homo sapiens), P00519 [H396P]", "assay": "Binding affinity to human non-phosphorylated ABL1 H396P mutant (S229 to K512 residues) expressed in mammalian expression system assessed as residual binding level at 1 uM by Kinomescan method relative to control", "summary_of_the_method": "as §1"}, "[12]": {"biological_target": "Serine/threonine-protein kinase TBK1 (Homo sapiens) (UniProt Q9UHD2)", "assay": "Binding affinity to wild-type human full length TBK1 (M1 to L729 residues) expressed in mammalian expression system assessed as residual binding level at 1 uM by Kinomescan method relative to control"}, "[13]": {"biological_target": "Casein kinase I isoform gamma-1 (Homo sapiens) (UniProt Q9HCP0)", "assay": "Binding affinity to wild-type human partial length CSNK1G1 (T15 to S353 residues) expressed in bacterial expression system assessed as residual binding level at 1 uM by Kinomescan method relative to control"}, "[14]": {"biological_target": "Cyclin-dependent kinase 18 (Homo sapiens) (UniProt Q07002)", "assay": "Binding affinity to wild-type human full length PCTK3 (M3 to F474 residues) expressed in bacterial expression system assessed as residual binding level at 1 uM by Kinomescan method relative to control", "summary_of_the_method": "as §2"}, "[15]": {"biological_target": "Serine/threonine-protein kinase SIK1 (Homo sapiens) (UniProt P57059)", "assay": "Binding affinity to wild-type human partial length SIK (M1 to Y304 residues) expressed in bacterial expression system assessed as residual binding level at 1 uM by Kinomescan method relative to control"}, "[16]": {"biological_target": "Macrophage colony-stimulating factor 1 receptor (Homo sapiens) (UniProt P07333)", "assay": "Binding affinity to wild-type human partial length autoinhibited CSF1R (Y538 to S939 residues) expressed in mammalian expression system assessed as residual binding level at 1 uM by Kinomescan method relative to control"}, "[17]": {"biological_target": "Mitogen-activated protein kinase 1 (Homo sapiens) (UniProt P28482)", "assay": "Binding affinity to wild-type human full length ERK2 (M1 to S360 residues) expressed in bacterial expression system assessed as residual binding level at 1 uM by Kinomescan method relative to control", "summary_of_the_method": "as §2"}, "[18]": {"biological_target": "Protein kinase C eta type (Homo sapiens) (UniProt P24723)", "sequence (P24723 whole entry, the tested form may be a part)": "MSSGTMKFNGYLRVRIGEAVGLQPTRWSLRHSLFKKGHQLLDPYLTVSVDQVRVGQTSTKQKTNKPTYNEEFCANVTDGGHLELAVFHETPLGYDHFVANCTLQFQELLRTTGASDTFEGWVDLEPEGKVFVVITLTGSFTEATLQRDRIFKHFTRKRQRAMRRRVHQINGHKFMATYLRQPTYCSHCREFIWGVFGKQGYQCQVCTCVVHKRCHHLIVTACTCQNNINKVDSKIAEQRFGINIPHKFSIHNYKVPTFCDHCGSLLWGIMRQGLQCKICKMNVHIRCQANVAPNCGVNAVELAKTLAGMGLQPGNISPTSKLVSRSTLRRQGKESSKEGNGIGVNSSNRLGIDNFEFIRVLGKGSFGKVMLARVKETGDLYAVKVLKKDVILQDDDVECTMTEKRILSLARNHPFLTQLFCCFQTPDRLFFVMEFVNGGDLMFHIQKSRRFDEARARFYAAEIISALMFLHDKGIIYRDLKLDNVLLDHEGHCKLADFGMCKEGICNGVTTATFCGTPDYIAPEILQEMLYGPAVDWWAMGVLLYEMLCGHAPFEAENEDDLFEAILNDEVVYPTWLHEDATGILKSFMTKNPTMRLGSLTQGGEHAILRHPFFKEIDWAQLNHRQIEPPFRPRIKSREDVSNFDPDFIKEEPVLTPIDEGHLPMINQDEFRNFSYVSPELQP", "assay": "Binding affinity to wild-type human partial length PRKCH (S324 to P683 residues) expressed in bacterial expression system assessed as residual binding level at 1 uM by Kinomescan method relative to control"}, "[19]": {"biological_target": "Aurora kinase B (Homo sapiens) (UniProt Q96GD4)", "assay": "Binding affinity to wild-type human partial length AURKB (D25 to A303 residues) expressed in mammalian expression system assessed as residual binding level at 1 uM by Kinomescan method relative to control"}, "[20]": {"biological_target": "Receptor-interacting serine/threonine-protein kinase 4 (Homo sapiens) (UniProt P57078)", "assay": "Binding affinity to wild-type human partial length RIPK4 (M1 to V303 residues) expressed in mammalian expression system assessed as residual binding level at 1 uM by Kinomescan method relative to control"}, "[21]": {"biological_target": "Serine/threonine-protein kinase RIO1 (Homo sapiens) (UniProt Q9BRS2)", "assay": "Binding affinity to wild-type human full length RIOK1 (M1 to K568 residues) expressed in bacterial expression system assessed as residual binding level at 1 uM by Kinomescan method relative to control", "summary_of_the_method": "as §2"}, "[22]": {"test_system": "Phosphatidylinositol 4,5-bisphosphate 3-kinase catalytic subunit alpha isoform (Homo sapiens), P42336 [M1043I]", "assay": "Binding affinity to human partial length PIK3CA M1043I mutant (R108 to N1068 residues) expressed in mammalian expression system assessed as residual binding level at 1 uM by Kinomescan method relative to control"}, "[23]": {"biological_target": "Serine/threonine-protein kinase Sgk2 (Homo sapiens) (UniProt Q9HBY8)", "assay": "Binding affinity to wild-type human partial length SGK2 (L54 to C427 residues) expressed in mammalian expression system assessed as residual binding level at 1 uM by Kinomescan method relative to control"}, "[24]": {"biological_target": "G protein-coupled receptor kinase 4 (Homo sapiens) (UniProt P32298)", "assay": "Binding affinity to wild-type human full length GRK4 (M1 to C578 residues) expressed in bacterial expression system assessed as residual binding level at 1 uM by Kinomescan method relative to control"}}, "data": [{"molecule": "C=CC(=O)Nc1cc(Nc2ncc(Cl)c(Nc3ccccc3S(=O)(=O)C(C)C)n2)c(OC)cc1N(C)CCN(C)C", "values": [{"measurement": "Activity", "setting": "[1]", "result": 100, "unit": "%"}, {"measurement": "Activity", "setting": "[2]", "result": 46, "unit": "%"}, {"measurement": "Activity", "setting": "[3]", "result": 31, "unit": "%"}, {"measurement": "Activity", "setting": "[4]", "result": 56, "unit": "%"}, {"measurement": "Activity", "setting": "[5]", "result": 100, "unit": "%"}, {"measurement": "Activity", "setting": "[6]", "result": 31, "unit": "%"}, {"measurement": "Activity", "setting": "[7]", "result": 66, "unit": "%"}, {"measurement": "Activity", "setting": "[8]", "result": 100, "unit": "%"}, {"measurement": "EC50", "setting": "[9]", "result": 0.82, "unit": "µM"}, {"measurement": "Activity", "setting": "[10]", "result": 88, "unit": "%"}, {"measurement": "Activity", "setting": "[11]", "result": 2.3, "unit": "%"}, {"measurement": "Activity", "setting": "[12]", "result": 21, "unit": "%"}, {"measurement": "Activity", "setting": "[13]", "result": 74, "unit": "%"}, {"measurement": "Activity", "setting": "[14]", "result": 77, "unit": "%"}, {"measurement": "Activity", "setting": "[15]", "result": 67, "unit": "%"}, {"measurement": "Activity", "setting": "[16]", "result": 92, "unit": "%"}, {"measurement": "Activity", "setting": "[17]", "result": 68, "unit": "%"}, {"measurement": "Activity", "setting": "[18]", "result": 100, "unit": "%"}, {"measurement": "Activity", "setting": "[19]", "result": 39, "unit": "%"}, {"measurement": "Activity", "setting": "[20]", "result": 72, "unit": "%"}, {"measurement": "Activity", "setting": "[21]", "result": 92, "unit": "%"}, {"measurement": "Activity", "setting": "[22]", "result": 84, "unit": "%"}, {"measurement": "Activity", "setting": "[23]", "result": 95, "unit": "%"}, {"measurement": "Activity", "setting": "[24]", "result": 91, "unit": "%"}]}]}
